Data published in ChEMBL document CHEMBL1122456, “Structure-activity relationships for activation of adenylate cyclase by the diterpene forskolin and its derivatives” (J Med Chem, 1983).

Legend:
Format in all cases: functional
Cavia porcellus = organism: Cavia porcellus; experiment: Percent conversion of total labeled nucleotides to cyclic AMP, determined in guinea pig cerebral cortical vesicular entities at 200 uM concentration
How it was run: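 Gray-matter cortex slices from male NIH guinea pigs (300 g) homogenized in O2/CO2-gassed KRB, pH 7.4. The 1000g pellet was labeled with [3H]adenine for 30 min at 37 °C, washed, post-incubated 15 min at 37 °C, and aliquoted. Aliquots were equilibrated 10 min at 37 °C, then given compound at 200 μM for 10 min at 30 °C and stopped with TCA. Read-out is labeled cAMP as percent of total labeled adenine nucleotides, reported as mean ± SEM.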

Oryctolagus cuniculus = organism: Oryctolagus cuniculus; experiment: Percent stimulation of adenylate cyclase determined in rabbit heart membranes at 5 uM of compound as compared to 5 uM of forskolin; conditions: Membrane
Rattus norvegicus = organism: Rattus norvegicus; experiment: Concentration required to activate rat cerebral cortical adenylate cyclase activity elicited by 200 uM forskolin
How it was run: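 Fresh crude cortical membranes from male Sprague-Dawley rats (150-175 g). Incubated in 50 mM Tris-HCl pH 7.5 with 1.0 mM IBMX, 5 mM MgCl2, 0.1 mM ATP plus [α-32P]ATP, 0.2 mM EGTA, and a creatine phosphate/creatine kinase regenerating system. About 100 μg protein per assay, 30 °C for 10 min, stopped with TCA, [32P]cAMP isolated. Run in triplicate. EC50 taken from ≥2 curves over 0.01–200 μM. Where full activation was not reached, EC50 is the concentration giving 50% of the maximal activity with 200 μM forskolin.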

SMILES	Stimulation (Oryctolagus cuniculus) [%]	EC50 (Rattus norvegicus) [µM]	Conversion (Cavia porcellus) [%]
C=C[C@@]1(C)CC(=O)[C@@]2(O)[C@H](O1)C(OC(C)=O)C(=O)[C@H]1C(C)(C)CCC(=O)C12C (some centres undefined)	0		0.17
C=C[C@@]1(C)C[C@@H](O)[C@H]2[C@H](O1)C(O)C(O)[C@H]1C(C)(C)CC[C@H](O)C21C (some centres undefined)	1.6		0.41
C=C[C@@]1(C)CC(=O)[C@@]23OS(=O)O[C@H]4CCC(C)(C)[C@H](C(O)C(OC(C)=O)[C@H]2O1)C43C (some centres undefined)	28	> 200	1.2
C=C[C@@]1(C)CC(=O)[C@H]2[C@H](O1)C(OC(C)=O)C(O)[C@H]1C(C)(C)CCCC21C (some centres undefined)	1		0.18
C=C[C@@]1(C)CC(=O)[C@@]2(O)[C@H](O1)C(OC(C)=O)C(OC(C)=O)[C@H]1C(C)(C)CC[C@H](OC(C)=O)C12C (some centres undefined)	20	> 200	0.47
C=C[C@@]1(C)CC(=O)[C@H]2[C@H](O1)C(OC(C)=O)C(O)[C@H]1C(C)(C)CC[C@H](O)C21C (some centres undefined)	46	100	0.84
C=C[C@@]1(C)CC(=O)[C@@]2(O)[C@H](O1)C(OC(=O)c1cc(OC)c(OC)c(OC)c1)C(O)[C@H]1C(C)(C)CC[C@H](O)C12C (some centres undefined)	31	> 25	0.26
C=C[C@@]1(C)CC(=O)[C@@]2(O)[C@H](O1)C(OS(=O)(=O)c1ccc(C)cc1)C(O)[C@H]1C(C)(C)CC[C@H](O)C12C (some centres undefined)	5	> 25	0.16
C=C[C@@]1(C)CC(=O)[C@@]2(O)[C@H](O1)C(OC(C)=O)C(O)[C@H]1C(C)(C)CCC(=O)C12C (some centres undefined)	47	200	0.76
C=C[C@@]1(C)CC(=O)[C@@]23OC(=O)O[C@H]4CCC(C)(C)[C@H](C5OC(=O)OC5[C@H]2O1)C43C (some centres undefined)	1		0.25

Second part, led by results:

Stimulation (Oryctolagus cuniculus) [%]	EC50 (Rattus norvegicus) [µM]	SMILES	Conversion (Cavia porcellus) [%]
0		CC(=O)OC1C(O)[C@H]2C(C)(C)CC[C@H](O)C2(C)[C@@]23OC(CO)[C@@](C)(CC2=O)O[C@H]13 (some centres undefined)	0.18
60	8	C=C[C@@]1(C)CC(=O)[C@@]2(O)[C@H](O1)C(OC(=O)OCC)C(O)[C@H]1C(C)(C)CC[C@H](O)C12C (some centres undefined)	4.01
49	100	CC[C@@]1(C)CC(=O)[C@@]2(O)[C@H](O1)C(OC(C)=O)C(O)[C@H]1C(C)(C)CC[C@H](O)C12C (some centres undefined)	0.97
100	8	C=C[C@@]1(C)CC(=O)[C@@]2(O)[C@H](O1)C(OC(C)=O)C(O)[C@H]1C(C)(C)CC[C@H](O)C12C (some centres undefined)	4.4
49	50	C=C[C@@]1(C)C[C@H](O)[C@@]2(O)[C@H](O1)C(OC(C)=O)C(O)[C@H]1C(C)(C)CC[C@H](O)C12C (some centres undefined)	0.97
67	15	C=C[C@@]1(C)CC(=O)[C@@]2(O)[C@H](O1)C(OC(=O)CC)C(O)[C@H]1C(C)(C)CC[C@H](O)C12C (some centres undefined)	1.07
59	200	C=C[C@@]1(C)CC(=O)[C@@]2(O)[C@H](O1)C(OC(=O)N(CC)CC)C(O)[C@H]1C(C)(C)CC[C@H](O)C12C (some centres undefined)	0.84
5		CC(=O)OC1C(O)[C@H]2C(C)(C)CC[C@H](O)C2(C)[C@@]2(O)C(=O)C[C@](C)(C3CO3)O[C@H]12 (some centres undefined)	0.22
51	20	C=C[C@@]1(C)CC(=O)[C@@]2(O)[C@H](O1)C(O)C(O)[C@H]1C(C)(C)CC[C@H](O)C12C (some centres undefined)	1.37
52	150	C=C[C@@]1(C)CC(=O)[C@@]2(O)[C@H](O1)C(OC=O)C(O)[C@H]1C(C)(C)CC[C@H](O)C12C (some centres undefined)	0.47
